From ChEMBL document CHEMBL1949507, “Synthesis and biological evaluation of [6]-gingerol analogues as transient receptor potential channel TRPV1 and TRPA1 modulators” (Bioorg Med Chem Lett, 2012)

Experiments:
Assay type in all cases: functional, cell-based
[1] = molecular target: T1, Transient receptor potential cation channel subfamily V member 1 (Homo sapiens, UniProt Q8NER1); test: Agonist activity at human TRPV1 ion channel expressed in HEK293 cells assessed as calcium influx by fluo-4-Am-based fluorimetry relative to ionomycin
[2] = molecular target: T1, Transient receptor potential cation channel subfamily V member 1; test: Antagonist activity at human TRPV1 ion channel expressed in HEK293 cells assessed as inhibition of capsaicin-induced calcium influx incubated for 5 mins prior to capsicin-induction by fluo-4-AM-based fluorimetry
Outline: (§1)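 Stably transfected HEK293 (human TRPV1 or rat TRPA1) were loaded with Fluo-4-AM, washed in Tyrode's buffer and read by spectrofluorimetry (ex 488/em 516 nm). […] Inhibition of the agonist-evoked [Ca2+]i rise was recorded, giving IC50.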

[3] = molecular target: Transient receptor potential cation channel subfamily A member 1 (Rattus norvegicus) (UniProt Q6RI86); test: Agonist activity at rat TRPA1 ion channel expressed in HEK293 cells assessed as calcium influx by fluo-4-Am-based fluorimetry relative to allyl isothiocyanate
[4] = molecular target: T2, Transient receptor potential cation channel subfamily A member 1 (Rattus norvegicus, UniProt Q6RI86); test: Agonist activity at rat TRPA1 ion channel expressed in HEK293 cells assessed as calcium influx by fluo-4-Am-based fluorimetry
[5] = molecular target: T2, Transient receptor potential cation channel subfamily A member 1; test: Antagonist activity at rat TRPA1 ion channel expressed in HEK293 cells assessed as inhibition of AITC-induced calcium influx incubated for 5 mins prior to AITC-induction by fluo-4-AM-based fluorimetry; outline: as §1
[6] = molecular target: T1, Transient receptor potential cation channel subfamily V member 1; test: Agonist activity at human TRPV1 ion channel expressed in HEK293 cells assessed as calcium influx by fluo-4-Am-based fluorimetry
[7] = molecular target: Transient receptor potential cation channel subfamily A member 1 (Rattus norvegicus) (UniProt Q6RI86); test: Agonist activity at rat TRPA1 ion channel expressed in HEK293 cells assessed as calcium influx by fluo-4-Am-based fluorimetry relative to ionomycin
Outline: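 HEK293 cells stably transfected with rat TRPA1 cDNA, loaded with Fluo-4-AM in EMEM, washed twice in Tyrode's buffer and read in a spectrofluorimeter cuvette (ex 488 nm, em 516 nm). [Ca2+]i was measured before and after adding various concentrations of test compound. Responses in non-transfected wild-type HEK293 cells served as baseline and were subtracted from transfected-cell values.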

Transient receptor potential cation channel subfamily A member 1 (Rattus norvegicus), sequence (Q6RI86 whole entry): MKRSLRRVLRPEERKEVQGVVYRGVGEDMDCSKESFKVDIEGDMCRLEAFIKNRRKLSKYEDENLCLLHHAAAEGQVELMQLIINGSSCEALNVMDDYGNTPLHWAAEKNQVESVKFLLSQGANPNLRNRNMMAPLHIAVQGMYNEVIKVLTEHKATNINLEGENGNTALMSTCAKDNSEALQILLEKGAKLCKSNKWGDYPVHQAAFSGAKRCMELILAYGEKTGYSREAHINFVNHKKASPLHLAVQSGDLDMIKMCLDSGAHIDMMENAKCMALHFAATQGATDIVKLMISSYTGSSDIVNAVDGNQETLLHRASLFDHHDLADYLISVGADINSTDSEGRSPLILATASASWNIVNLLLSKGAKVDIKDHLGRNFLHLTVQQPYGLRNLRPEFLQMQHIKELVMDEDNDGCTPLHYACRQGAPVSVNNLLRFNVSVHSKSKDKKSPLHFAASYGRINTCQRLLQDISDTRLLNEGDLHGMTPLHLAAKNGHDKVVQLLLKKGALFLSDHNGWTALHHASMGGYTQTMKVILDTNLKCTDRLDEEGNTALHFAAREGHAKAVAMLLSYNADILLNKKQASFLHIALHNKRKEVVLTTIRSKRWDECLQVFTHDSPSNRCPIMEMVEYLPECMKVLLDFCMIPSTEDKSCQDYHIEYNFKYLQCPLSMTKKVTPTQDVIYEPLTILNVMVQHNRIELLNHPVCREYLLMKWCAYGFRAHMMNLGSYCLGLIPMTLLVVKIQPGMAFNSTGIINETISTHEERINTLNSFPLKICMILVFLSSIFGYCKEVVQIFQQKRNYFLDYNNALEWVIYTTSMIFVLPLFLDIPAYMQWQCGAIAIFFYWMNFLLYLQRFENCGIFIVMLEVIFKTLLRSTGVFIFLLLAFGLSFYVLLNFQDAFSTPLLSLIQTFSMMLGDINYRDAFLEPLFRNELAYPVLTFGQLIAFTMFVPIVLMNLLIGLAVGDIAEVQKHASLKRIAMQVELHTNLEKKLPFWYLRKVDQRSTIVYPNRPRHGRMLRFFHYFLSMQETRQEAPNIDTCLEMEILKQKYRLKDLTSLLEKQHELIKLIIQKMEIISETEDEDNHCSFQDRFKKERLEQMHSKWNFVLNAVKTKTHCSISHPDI
T2 sequence (Q6RI86 whole entry): as above
T1 sequence (Q8NER1 whole entry): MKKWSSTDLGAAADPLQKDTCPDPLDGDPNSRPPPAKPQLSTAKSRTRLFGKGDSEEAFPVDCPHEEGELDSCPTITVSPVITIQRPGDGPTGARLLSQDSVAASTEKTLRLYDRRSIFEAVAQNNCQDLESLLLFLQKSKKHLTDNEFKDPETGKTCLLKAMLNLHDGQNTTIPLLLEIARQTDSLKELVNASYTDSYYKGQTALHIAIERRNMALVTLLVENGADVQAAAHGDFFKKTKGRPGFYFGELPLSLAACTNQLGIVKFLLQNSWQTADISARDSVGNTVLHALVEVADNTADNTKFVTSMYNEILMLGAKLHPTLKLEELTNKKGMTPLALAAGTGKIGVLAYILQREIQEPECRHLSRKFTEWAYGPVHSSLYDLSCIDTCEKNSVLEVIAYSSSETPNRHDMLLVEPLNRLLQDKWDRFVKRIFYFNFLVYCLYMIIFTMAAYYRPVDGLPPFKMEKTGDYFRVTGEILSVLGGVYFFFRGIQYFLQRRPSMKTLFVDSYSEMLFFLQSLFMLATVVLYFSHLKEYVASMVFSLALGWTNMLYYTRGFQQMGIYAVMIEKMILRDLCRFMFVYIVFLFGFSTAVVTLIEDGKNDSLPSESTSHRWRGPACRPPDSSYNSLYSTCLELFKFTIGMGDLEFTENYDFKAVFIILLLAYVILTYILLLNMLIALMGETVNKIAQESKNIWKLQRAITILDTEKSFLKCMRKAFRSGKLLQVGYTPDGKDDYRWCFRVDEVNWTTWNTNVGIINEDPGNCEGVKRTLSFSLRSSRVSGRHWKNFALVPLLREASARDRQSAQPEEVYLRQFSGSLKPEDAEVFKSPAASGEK

Structure (SMILES)	Efficacy [1]	IC50 [2]	Efficacy [3]	EC50 [4]	IC50 [5]	EC50 [6]	Efficacy [7]
CCCCCC(O)CC(=O)CCc1cc(C(C)C)c(O)cc1C (stereo not given)	< 10%	4.8 µM	78.2%	1.1 µM	3.9 µM	–	–
O=C(CCc1ccc2c(c1)OCO2)CC(O)CCCCCCc1ccccc1 (stereo not given)	–	> 10 µM	–	–	–	–	–
CCCCC/C=C/C(=O)CCc1ccc(O)c(OC)c1 [SHOGAOL]	79.2%	0.29 µM	91.1%	16 µM	16.7 µM	0.32 µM	–
O=C(CCc1ccc(O)cc1)CC(O)Cc1ccccc1 (stereo not given)	10.8%	33.5 µM	131%	10.7 µM	35.1 µM	1 µM	–
CCCCCC(O)CC(=O)CCc1ccccc1 (stereo not given)	< 10%	> 50 µM	< 10%	–	56.1 µM	–	–
CC(C)c1cc(CCC(=O)CC(O)CCCCCCc2ccccc2)cc(C(C)C)c1O (stereo not given)	< 10%	> 10 µM	< 10%	–	11.1 µM	–	–
O=C(CCc1ccccc1)CC(O)CCCCCCc1ccccc1 (stereo not given)	< 10%	> 10 µM	< 10%	–	–	–	–
Cc1cc(O)c(C(C)C)cc1CCC(=O)CC(O)Cc1ccccc1 (stereo not given)	< 10%	35.3 µM	51.3%	3.5 µM	39.7 µM	–	–
C=CCN=C=S	–	–	–	–	–	–	41.8%
COc1cc(CCC(=O)CC(O)CCCCCCc2ccccc2)ccc1O (stereo not given)	60%	0.11 µM	< 10%	–	38.2 µM	0.11 µM	–
CCCCCC(O)CC(=O)CCc1ccc(O)c(OC)c1 (racemic)	51.4%	5 µM	11.4%	10.4 µM	> 100 µM	3.3 µM	–
CC(C)c1cc(CCC(=O)CC(O)Cc2ccccc2)cc(C(C)C)c1O (stereo not given)	< 10%	> 50 µM	< 10%	–	–	–	–
O=C(/C=C/CCCCCCc1ccccc1)CCc1ccc(O)cc1	19.7%	1.2 µM	89.2%	2.2 µM	2.3 µM	0.1 µM	–
CCCCCC(O)CC(=O)CCc1ccc2c(c1)OCO2 (stereo not given)	< 10%	> 100 µM	< 10%	–	> 100 µM	–	–
COc1cc(CCC(=O)CC(O)Cc2ccccc2)ccc1O (stereo not given)	56.9%	13.2 µM	< 10%	–	97.8 µM	14.3 µM	–
O=C(CCc1ccccc1)CC(O)Cc1ccccc1 (stereo not given)	< 10%	> 50 µM	17.5%	–	4.5 µM	–	–
CCCCCC(O)CC(=O)CCc1ccc(O)cc1 (stereo not given)	23.6%	10.5 µM	114%	8.4 µM	22.6 µM	1.2 µM	–
O=C(CCc1ccc(O)cc1)CC(O)CCCCCCc1ccccc1 (stereo not given)	43%	9.4 µM	< 10%	–	15.8 µM	14.6 µM	–
Cc1cc(O)c(C(C)C)cc1CCC(=O)CC(O)CCCCCCc1ccccc1 (stereo not given)	33.5%	1.3 µM	163%	22.1 µM	14.3 µM	0.5 µM	–
COc1cc(CNC(=O)CCCC/C=C/C(C)C)ccc1O	–	–	100%	–	–	–	–
CCCCCC(O)CC(=O)CCc1cc(C(C)C)c(O)c(C(C)C)c1 (stereo not given)	< 10%	> 50 µM	63.6%	2.1 µM	2.8 µM	–	–
O=C(CCc1ccc2c(c1)OCO2)CC(O)Cc1ccccc1 (stereo not given)	< 10%	> 50 µM	16.5%	–	14.4 µM	–	–
